# Measurements as given in PMC7058367 (Biochemical pharmacology, 2018).
# Like-named read-outs stand apart in the source and are kept apart here.
# What was measured:
# [1] = target: GluN1/GluN2C^ΔCTD receptors (Rattus norvegicus, UniProt P35439+Q00961); assay: Two-electrode voltage clamp of GluN2C CTD-deleted receptors; format: cell-based; conditions: 50 µM compound; 10 µM L-glutamate/10 µM glycine (Fig. 1B,C)
# Summary of the method: (§1)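 Xenopus laevis oocytes were injected with GluN1a and GluN2 RNA at a 1:3 molar ratio. The CTD was removed by a stop codon at GluN1 838K or GluN2C 855K, and 10-20-fold more RNA than wild type was injected. Oocytes were kept in ND-96 at 17 °C for 1-5 days. TEVC was run at -60 mV in Ba2+ buffer (pH 7.4). […] Full-length receptors were run alternately on the same day and oocyte batch. Values are mean ± s.e.m.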
# [2] = target: GluN1^ΔCTD/GluN2B receptors (Rattus norvegicus, UniProt P35439+Q00960); format: cell-based; conditions: 50 µM compound; 10 µM L-glutamate/10 µM glycine (Fig. 1D)
# Summary of the method: (§2)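 Xenopus laevis oocytes were injected with GluN1a:GluN2 RNA at a 1:3 molar ratio (15-30 ng total; 10-20-fold more for CTD-deleted subunits) and kept in ND-96 at 17 °C for 1-5 days. TEVC was run at -60 mV in 116 mM NaCl, 2 mM KCl, 0.3 mM BaCl2, 5 mM HEPES, pH 7.4. […] Full-length controls came from the same batch and day; mean ± s.e.m.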
# [3] = target: GluN1/GluN2A^ΔCTD receptors (Rattus norvegicus, UniProt P35439+Q00959); format: cell-based
# Summary of the method: as §2
# [4] = target: GluN1/GluN2B^ΔCTD receptors (Rattus norvegicus, UniProt P35439+Q00960); format: cell-based; conditions: 50 µM compound; 10 µM L-glutamate/10 µM glycine (Fig. 1C)
# [5] = target: GluN1/GluN2B receptors (Rattus norvegicus, UniProt P35439+Q00960); format: cell-based
# [6] = target: GluN1^ΔCTD/GluN2A receptors (Rattus norvegicus, UniProt P35439+Q00959); format: cell-based; conditions: 50 µM compound; 10 µM L-glutamate/10 µM glycine (Fig. 1D)
# Summary of the method: as §2
# [7] = target: GluN1/GluN2C receptors (Rattus norvegicus, UniProt P35439+Q00961); format: cell-based; conditions: 5 mM EGTA injected vs controls (Fig. 6C, G)
# Sequence of GluN1/GluN2C receptors (Q00961 20-1237, other chains not shown): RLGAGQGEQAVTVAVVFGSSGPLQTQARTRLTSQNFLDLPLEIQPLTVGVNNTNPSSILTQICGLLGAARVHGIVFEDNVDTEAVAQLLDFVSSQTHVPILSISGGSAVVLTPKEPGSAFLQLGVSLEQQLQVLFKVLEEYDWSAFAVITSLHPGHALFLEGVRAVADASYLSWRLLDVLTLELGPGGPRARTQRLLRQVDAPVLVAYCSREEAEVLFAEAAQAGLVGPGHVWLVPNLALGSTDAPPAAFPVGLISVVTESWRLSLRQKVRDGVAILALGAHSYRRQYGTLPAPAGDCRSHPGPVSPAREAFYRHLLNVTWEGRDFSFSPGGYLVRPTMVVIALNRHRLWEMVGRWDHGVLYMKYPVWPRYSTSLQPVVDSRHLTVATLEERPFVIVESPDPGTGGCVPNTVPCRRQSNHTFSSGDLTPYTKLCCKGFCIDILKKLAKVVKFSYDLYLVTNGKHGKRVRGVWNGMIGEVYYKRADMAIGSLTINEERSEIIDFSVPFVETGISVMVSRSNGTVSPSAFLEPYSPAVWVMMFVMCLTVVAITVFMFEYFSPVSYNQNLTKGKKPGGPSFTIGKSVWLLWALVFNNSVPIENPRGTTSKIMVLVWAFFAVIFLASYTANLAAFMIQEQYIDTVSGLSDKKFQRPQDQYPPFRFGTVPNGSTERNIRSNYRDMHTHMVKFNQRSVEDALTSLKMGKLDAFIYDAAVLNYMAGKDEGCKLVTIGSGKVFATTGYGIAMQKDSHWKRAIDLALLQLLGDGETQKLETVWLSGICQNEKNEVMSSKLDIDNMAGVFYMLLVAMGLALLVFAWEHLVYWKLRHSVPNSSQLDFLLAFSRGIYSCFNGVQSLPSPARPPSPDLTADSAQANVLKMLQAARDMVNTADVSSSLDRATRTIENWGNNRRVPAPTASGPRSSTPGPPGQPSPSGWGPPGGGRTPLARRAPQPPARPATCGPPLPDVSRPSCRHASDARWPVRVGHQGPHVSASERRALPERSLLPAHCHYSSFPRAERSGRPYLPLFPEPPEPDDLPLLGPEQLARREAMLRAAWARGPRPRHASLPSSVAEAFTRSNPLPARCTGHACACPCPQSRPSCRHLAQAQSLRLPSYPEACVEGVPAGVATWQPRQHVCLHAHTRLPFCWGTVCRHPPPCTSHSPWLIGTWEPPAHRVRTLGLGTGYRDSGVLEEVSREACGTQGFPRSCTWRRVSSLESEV
# Summary of the method: (§3)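 Oocytes expressed wild-type GluN1a/GluN2 receptors from 15-30 ng RNA (1:3 molar) and were held in ND-96 at 17 °C for 1-5 days. For Ca2+ chelation, 5 mM EGTA (50 nL) was injected 1-2 h before recording, with uninjected and water-injected oocytes as controls. TEVC was run at -60 mV in 116 mM NaCl, 2 mM KCl, 0.3 mM BaCl2, 5 mM HEPES (pH 7.4). […] Values are mean ± s.e.m.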
# [8] = target: GluN1/GluN2D receptors (Rattus norvegicus, UniProt P35439+Q62645); format: cell-based; conditions: 5 mM EGTA injected vs controls (Fig. 6D, H)
# Sequence of GluN1/GluN2D receptors (Q62645 28-1323, other chains not shown): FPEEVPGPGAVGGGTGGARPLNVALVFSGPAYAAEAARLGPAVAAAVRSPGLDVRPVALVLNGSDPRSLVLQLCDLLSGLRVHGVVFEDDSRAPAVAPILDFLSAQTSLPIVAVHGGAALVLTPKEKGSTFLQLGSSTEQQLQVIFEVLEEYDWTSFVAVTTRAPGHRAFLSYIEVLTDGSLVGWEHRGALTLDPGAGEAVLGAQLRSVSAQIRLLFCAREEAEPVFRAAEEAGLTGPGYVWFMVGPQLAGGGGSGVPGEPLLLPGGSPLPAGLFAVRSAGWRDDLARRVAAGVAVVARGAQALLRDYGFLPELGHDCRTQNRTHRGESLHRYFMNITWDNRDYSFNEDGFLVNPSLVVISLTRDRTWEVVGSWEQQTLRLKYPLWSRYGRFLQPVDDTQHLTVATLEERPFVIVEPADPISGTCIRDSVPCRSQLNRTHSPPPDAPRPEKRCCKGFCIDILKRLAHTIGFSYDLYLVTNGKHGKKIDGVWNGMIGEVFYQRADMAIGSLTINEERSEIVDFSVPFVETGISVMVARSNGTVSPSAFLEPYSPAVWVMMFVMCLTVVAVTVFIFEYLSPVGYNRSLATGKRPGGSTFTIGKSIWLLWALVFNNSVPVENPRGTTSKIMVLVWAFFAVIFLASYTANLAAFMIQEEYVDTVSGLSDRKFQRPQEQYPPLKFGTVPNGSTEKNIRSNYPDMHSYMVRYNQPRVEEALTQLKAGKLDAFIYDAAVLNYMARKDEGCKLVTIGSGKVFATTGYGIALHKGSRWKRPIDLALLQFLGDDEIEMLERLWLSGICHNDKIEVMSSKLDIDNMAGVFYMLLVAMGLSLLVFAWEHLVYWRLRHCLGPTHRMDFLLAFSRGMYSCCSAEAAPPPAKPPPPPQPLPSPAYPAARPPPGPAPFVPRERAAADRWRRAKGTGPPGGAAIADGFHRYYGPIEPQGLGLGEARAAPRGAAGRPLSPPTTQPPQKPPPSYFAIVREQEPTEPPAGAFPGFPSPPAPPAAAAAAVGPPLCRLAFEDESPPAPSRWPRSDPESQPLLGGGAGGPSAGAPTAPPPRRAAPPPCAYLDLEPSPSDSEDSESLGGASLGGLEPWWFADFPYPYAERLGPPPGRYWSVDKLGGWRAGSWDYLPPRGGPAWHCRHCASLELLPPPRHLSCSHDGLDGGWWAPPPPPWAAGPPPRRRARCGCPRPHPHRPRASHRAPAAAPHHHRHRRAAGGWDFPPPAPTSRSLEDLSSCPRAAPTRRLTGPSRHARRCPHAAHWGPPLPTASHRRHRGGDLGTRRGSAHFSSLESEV
# Summary of the method: as §3
# [9] = target: GluN1^ΔCTD/GluN2D receptors (Rattus norvegicus, UniProt P35439+Q62645); format: cell-based; conditions: 50 µM compound; 10 µM L-glutamate/10 µM glycine (Fig. 1D)
# Sequence of GluN1^ΔCTD/GluN2D receptors (Q62645 28-1323, stated change not applied, other chains not shown): as the sequence (Q62645 28-1323, other chains not shown) above
# Summary of the method: as §1
# [10] = system: GluN1/GluN2D^ΔCTD receptors; format: cell-based, rat; conditions: 50 µM compound; compared to wildtype
# [11] = target: GluN1/GluN2D^ΔCTD receptors (Rattus norvegicus, UniProt P35439+Q62645); format: cell-based; conditions: 50 µM compound; 10 µM L-glutamate/10 µM glycine (Fig. 1C)
# Sequence of GluN1/GluN2D^ΔCTD receptors (Rattus norvegicus, UniProt P35439+Q62645) (Q62645 28-869 limits assumed, stated change not applied, other chains not shown): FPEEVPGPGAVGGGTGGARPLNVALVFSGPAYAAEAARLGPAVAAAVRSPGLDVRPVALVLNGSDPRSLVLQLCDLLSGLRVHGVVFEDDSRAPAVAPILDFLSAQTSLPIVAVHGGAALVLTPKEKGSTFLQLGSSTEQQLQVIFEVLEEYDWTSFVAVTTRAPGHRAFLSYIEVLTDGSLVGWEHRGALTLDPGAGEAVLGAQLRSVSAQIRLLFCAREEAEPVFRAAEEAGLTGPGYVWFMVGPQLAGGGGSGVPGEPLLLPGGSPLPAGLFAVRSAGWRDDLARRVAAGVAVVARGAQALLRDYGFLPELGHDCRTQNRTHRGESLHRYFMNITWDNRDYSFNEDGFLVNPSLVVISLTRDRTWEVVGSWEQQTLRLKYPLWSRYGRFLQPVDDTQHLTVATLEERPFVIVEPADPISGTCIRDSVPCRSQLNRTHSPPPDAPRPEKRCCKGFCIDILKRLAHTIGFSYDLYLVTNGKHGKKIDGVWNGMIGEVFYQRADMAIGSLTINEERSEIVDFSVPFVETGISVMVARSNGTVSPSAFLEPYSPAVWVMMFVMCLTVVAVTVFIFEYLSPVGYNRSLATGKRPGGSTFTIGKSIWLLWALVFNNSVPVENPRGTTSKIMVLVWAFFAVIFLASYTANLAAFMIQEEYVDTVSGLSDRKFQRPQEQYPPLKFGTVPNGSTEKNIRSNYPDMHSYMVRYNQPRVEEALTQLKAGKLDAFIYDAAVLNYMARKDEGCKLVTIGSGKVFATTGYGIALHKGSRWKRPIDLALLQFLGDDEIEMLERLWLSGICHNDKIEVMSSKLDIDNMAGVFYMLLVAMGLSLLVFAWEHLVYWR
# [12] = target: GluN1^ΔCTD/GluN2C receptors (Rattus norvegicus, UniProt P35439+Q00961); format: cell-based; conditions: 50 µM compound; 10 µM L-glutamate/10 µM glycine (Fig. 1D)
# Sequence of GluN1^ΔCTD/GluN2C receptors (Q00961 20-1237, stated change not applied, other chains not shown): as the sequence (Q00961 20-1237, other chains not shown) above
# Summary of the method: as §2
# [13] = target: GluN1/GluN2A receptors (Rattus norvegicus, UniProt P35439+Q00959); format: cell-based
# Summary of the method: as §2
# [14] = system: GluN1 CTD in neurons expressing GluN1-GFP, GluN2A and GluN1-mCherry; assay: CTD-FRET; format: cell-based, rat; conditions: 75 µM compound, absence of agonists, imaged 10 min after application (Fig. 8)
# Summary of the method: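 Rat primary hippocampal neurons were transfected at DIV 7-10 with ~2 µg total DNA (GluN1-GFP, GluN2A, GluN1-mCherry) by lipofection and imaged at 16-18 DIV in 0.87x HBSS, 5 mM HEPES, 1 mM glucose, 2.5 mM MgCl2, 0.5 mM CaCl2. Baseline and 10 min post-compound two-photon FLIM images were taken, each neuron imaged twice, compounds interleaved. Lifetimes were fit single-exponential and analysed blind; two preparations pooled.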
# [15] = 2 µM PMA for 10 minutes, 50 µM UBP684, 100 µM PS (Fig. 7E, F)
# [16] = 10 µM FSK and 1 mM IBMX for 10 minutes, 50 µM UBP684, 100 µM PS (Fig. 7B, C)
# [17] = 50 µM compound, control media for U73122 experiment (Fig. 6I)
# Sequence of GluN1/GluN2C^ΔCTD receptors (Q00961 20-842, stated change not applied, other chains not shown): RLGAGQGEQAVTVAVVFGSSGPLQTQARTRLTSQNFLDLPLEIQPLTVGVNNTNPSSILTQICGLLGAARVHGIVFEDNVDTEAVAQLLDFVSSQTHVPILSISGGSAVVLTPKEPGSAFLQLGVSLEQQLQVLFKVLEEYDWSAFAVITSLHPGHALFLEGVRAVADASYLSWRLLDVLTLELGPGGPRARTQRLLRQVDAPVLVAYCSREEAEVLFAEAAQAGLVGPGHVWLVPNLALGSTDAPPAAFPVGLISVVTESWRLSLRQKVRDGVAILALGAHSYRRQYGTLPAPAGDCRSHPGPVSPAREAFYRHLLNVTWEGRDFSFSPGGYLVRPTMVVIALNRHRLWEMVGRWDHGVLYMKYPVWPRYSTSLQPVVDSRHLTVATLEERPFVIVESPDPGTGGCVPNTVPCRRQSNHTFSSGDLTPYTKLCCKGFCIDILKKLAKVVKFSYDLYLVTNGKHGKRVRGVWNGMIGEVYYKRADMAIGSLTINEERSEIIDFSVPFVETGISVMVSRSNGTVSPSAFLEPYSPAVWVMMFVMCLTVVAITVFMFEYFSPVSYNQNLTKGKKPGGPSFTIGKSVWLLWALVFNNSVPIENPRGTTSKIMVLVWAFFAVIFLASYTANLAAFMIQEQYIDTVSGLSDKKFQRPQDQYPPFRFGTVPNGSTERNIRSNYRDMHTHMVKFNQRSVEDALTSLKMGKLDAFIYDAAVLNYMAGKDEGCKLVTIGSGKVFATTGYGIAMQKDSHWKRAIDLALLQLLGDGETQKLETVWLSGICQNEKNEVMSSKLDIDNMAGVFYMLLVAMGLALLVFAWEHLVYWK
smiles,measurement,setting,value
CC(C)CCCc1ccc2cc(C(=O)O)ccc2c1 [UBP684],% inhibition of agonist-evoked current,[1],20 ± 3%
same,% potentiation of agonist-evoked current,[2],44 ± 8%
same,effect of PKC activation by PMA on PAM activity,"[3]; 2 µM PMA for 10 minutes, 50 µM UBP684, 100 µM PS (Fig. 7G, H)",increased
same,% potentiation of agonist-evoked current,"[3]; 50 µM compound, 10 µM L-glutamate/10 µM glycine (Fig. 1C)",27 ± 5%
same,reduction of potentiation by GluN2A CTD deletion compared to wildtype,"[3]; 50 µM compound, compared to wildtype",approximately 50%
same,% potentiation of agonist-evoked current,[4],74.4 ± 7.0%
same,effect of PKC activation by PMA on PAM activity,[5]; [15],larger % potentiation
same,effect of PKA activation on % potentiation,[5]; [16],unchanged
same,% potentiation of agonist response,"[5]; 50 µM compound, H2O-injected control oocytes (Fig. 6B)",45 ± 5%
same,% potentiation of agonist-evoked current,[5]; [17],33 ± 4%
same,% potentiation of agonist response,"[5]; 50 µM compound, oocytes injected with 5 mM EGTA (Fig. 6B)",28 ± 2%
same,% potentiation of agonist response,"[5]; 50 µM compound, un-injected control oocytes (Fig. 6B)",48 ± 4%
same,% potentiation of agonist-evoked current,[6],3 ± 2%
same,effect of EGTA injection on potentiation/modulation,[7],no significant effect
same,effect of EGTA injection on potentiation/modulation,[8],no significant effect
same,% potentiation of agonist-evoked current,[9],19 ± 7%
same,reduction of potentiation by GluN2D CTD deletion compared to wildtype,[10],approximately 50%
same,% potentiation of agonist-evoked current,[11],23 ± 4%
same,% potentiation of agonist-evoked current,[12],5 ± 3%
same,effect of PKC activation by PMA on PAM activity,[13]; [15],larger % potentiation
same,effect of PKA activation on % potentiation,[13]; [16],unchanged
same,% potentiation of agonist response,"[13]; 50 µM compound, H2O-injected control oocytes (Fig. 6A)",47 ± 13%
same,% potentiation of agonist-evoked current,[13]; [17],24 ± 5%
same,% potentiation of agonist response,"[13]; 50 µM compound, oocytes injected with 5 mM EGTA (Fig. 6A)",9 ± 3%
same,% potentiation of agonist response,"[13]; 50 µM compound, un-injected control oocytes (Fig. 6A)",54 ± 5%
same,change of GluN1-GFP fluorescence lifetime (movement of the GluN1 CTD),[14],significant increase
